# Screening data (PubChem BioAssay)
# Hits are enriched below; roughly 1.7% of the tested compounds scored in any of these assays.
# Rce1 inhib – blocks yeast Ras-converting enzyme | Q03530 | yeast membranes, quenched prenylated peptide cleavage fluorescence | calls only | actives 0.27% (n = 290,000);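 active means fall in fluorescence gain of 50% or more versus controls, with final raw signal at or below 3038400; inconclusive means same 50% fall but final raw signal above 3038400; inactive means fall in fluorescence gain under 50%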
# Target sequence (Q03530 whole entry, looked up): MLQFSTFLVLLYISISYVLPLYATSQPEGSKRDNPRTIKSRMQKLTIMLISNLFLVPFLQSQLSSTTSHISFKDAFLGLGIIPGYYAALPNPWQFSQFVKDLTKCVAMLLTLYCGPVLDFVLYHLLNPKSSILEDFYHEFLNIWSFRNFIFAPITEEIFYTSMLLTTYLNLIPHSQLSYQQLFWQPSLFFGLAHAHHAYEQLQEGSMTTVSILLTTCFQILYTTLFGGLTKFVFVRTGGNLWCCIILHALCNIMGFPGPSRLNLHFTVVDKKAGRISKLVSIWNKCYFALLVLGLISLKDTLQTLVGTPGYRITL
# RanGTP-Imp inh – disruptors of Ran-importin-beta complex formation – biochemical, FRET, CFP-Ran, YFP-importin-beta, homogeneous, primary screen. cell-free CFP-Ran/YFP-importin-beta FRET ratio. inhibition, % (no concentration beside the values). actives 1.1% (n = 300,000). AID 2216;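 active means more than half of the replicate wells show a fall in the fluorescence ratio signal beyond about 16%, limit read from the data, passing the limit was not always enough; inconclusive means exactly half of the replicate wells pass the set limit; inactive means fewer than half of replicates pass the limit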
# Vif inh – HIV Vif inhibition | actives 0.35% (n = 340,000) | AID 602346 | HEK293T cells, Vif self-association by quenched fluorescence, imaging, 24 h | inhibition, % at 7.49 µM; in the data active means inhibition above about 50%, passing the limit was not always enough; inconclusive means no clear call, values can overlap the other calls; inactive means below about 31%
# Runt-SMMHC FRET – blocks binding of human RUNX1 Runt domain to CBFb-SMMHC | AID 1434 | Q01196+Q13951 | Cerulean-Runt/Venus-CBFb-SMMHC FRET ratio 530/480, 1 h | actives 0.74% (n = 220,000) | inhibition, % at 20 µM;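 active means mean inhibition across duplicate retests at 20 µM reaching about 50%, limit read from the data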;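 further: inhibitors lower the FRET ratio by blocking Runt binding to CBFb-SMMHC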
# Runt-CBFb FRET – Runt domain-CBFb interaction inhibition; Cerulean-Runt/Venus-CBFb FRET ratio 530/480, 1 h; inhibition, % at 20 µM; actives 0.46% (n = 220,000);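 active means inhibition over about 50% at 20 µM in the single-dose screen, limit read from the data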
#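 Schedule: protein complex preformed 1 h, compound exposure 1 h, room temperature, dark; test system: Cerulean-labeled Runt domain protein; amount: 100 nM per protein; buffer or medium: Tris 50 mM pH 7.5, KCl, K2SO4, 0.01% BSA; read-out: loss of energy transfer signal; detection: FRET fluorescence; controls: 5 µM unlabeled CBFb as full-inhibition high control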
# YIC counter – counter-screen: alters YIC FRET probe signal; shares compounds with RanGTP-Imp inh; Purified YIC probe, intramolecular FRET ratio YFP/CFP; IC50, µM; actives 40% (n = 1,000); AID 435026;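 active means fitted half-maximal inhibitory concentration no more than tenfold above the top dose tested; inconclusive means flat fit with 30 to 70% activity, or poor fit; inactive means half-maximal concentration beyond tenfold above the top dose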
# Hits are given with their value; n = inactive; u = inconclusive; x = no result given.
SMILES,Rce1 inhib,RanGTP-Imp inh,Vif inh,Runt-SMMHC FRET,Runt-CBFb FRET,YIC counter
O=C(CN1CCN(CC(=O)Nc2ccc3c(c2)OC2(CCCCC2)O3)CC1)Nc1cccc(F)c1,x,x,n,x,x,x
COc1ccc(C(=O)N(C)Cc2cnn(Cc3ccccc3)c2)cc1S(=O)(=O)N1CCOCC1,x,x,n,x,x,x
O=C(Nc1cccc(S(=O)(=O)C(F)(F)F)c1)[C@H]1C[C@H](O)[C@@H](CO)O1,x,x,n,x,x,x
Cc1cc(C(=O)N2CCc3c([nH]c4ccccc34)C2c2c(F)cccc2Cl)no1 (stereo unspecified),n,27.5,n,n,n,n
CCC(CC)C(=O)N(C)c1c(C)nc2c(OCc3ccc(C(F)(F)F)cc3)cccn12,x,x,n,x,x,x
COc1ccc2c(c1)C(c1ccc(C)o1)=NNC(c1cccnc1)=N2,n,21.1,n,n,n,n
CCOC(=O)C1=C(N)OC2=C(C(=O)CCC2)C1c1sccc1C (stereo unspecified),n,23,n,n,n,n
Nc1nc(CSc2nc3ccccc3s2)nc(N2CCCCC2)n1,n,36,n,n,n,n
Cn1cnc(S(=O)(=O)N2CCN(c3ccccc3)CC2)c1,n,n,n,x,x,x
COc1ccc(NC(=O)CCCC2CCCCC2)cc1S(=O)(=O)N1CCCCC1,n,n,n,n,n,x
Cc1nc2ccccc2n1CC(=O)N1CC(=O)Nc2ccccc21,n,17.6,n,n,n,n
Cc1cccc(OCC(=O)NNc2c3ccccc3nc3ccccc23)c1,n,32.6,n,n,n,n
COc1ccccc1C(=O)c1cc2ccc(O)cc2oc1=O,n,54.8,n,126.6,114.4,7.12
Cc1cccc(C(=O)O/N=C(\N)Cc2ccc([N+](=O)[O-])cc2)c1,n,n,n,n,n,x
Oc1cccc(/C=N/Nc2cc(N3CCCC3)nc(N3CCCC3)n2)c1,n,21,n,n,n,n
O=c1[nH]cc(CCc2ccccc2)c(=O)[nH]1,x,x,n,x,x,x
CCOC(=O)C(=O)Nc1cc(C(=O)OC)cc(C(=O)OC)c1,n,16.1,n,n,n,n
O=c1[nH]c2cc(Br)cnc2nc1/C=C(\O)c1ccc(F)cc1,n,17.7,n,n,n,n
Cc1csc2ncnc(NC3CCN(Cc4ccccc4)CC3)c12,n,19.3,n,n,n,n
COCCNC(=O)C(C)OC(=O)c1cc2occc2n1C (stereo unspecified),n,19.2,n,n,n,n
Cc1ccnc(NC(=O)C2CCN(S(=O)(=O)c3ccc(Cl)c(C(F)(F)F)c3)CC2)c1,n,n,n,x,x,x
NS(=O)(=O)c1cccc(NC(=O)CCSc2ccc(Cl)cc2)c1,n,18.5,n,n,n,n
Cc1ccc(NC(=O)C2CCN(S(=O)(=O)c3ccc(Cl)c(C(F)(F)F)c3)CC2)nc1,n,20.1,n,x,x,n
Cc1ccc(C(=O)NCc2nnc(SCC(=O)NC(C)c3ccccc3)n2C)cc1 (stereo unspecified),n,n,n,n,n,x
COc1ccc(NC(=O)c2cc3ccc(O)cc3o/c2=N\O)cc1,n,28.2,n,x,x,50.7
SMILES,Rce1 inhib,RanGTP-Imp inh,Vif inh,Runt-SMMHC FRET,Runt-CBFb FRET,YIC counter
COc1ccc(CCNc2nc3ccccc3n3nnnc23)cc1OC,n,27.9,x,n,n,24.8
CN1/C(=C\C(=O)Nc2ccc(Cl)cc2)C(C)(C)c2ccccc21,n,n,n,n,n,x
O=[N+]([O-])c1ccc(CNC2CCCc3ccccc32)cc1 (stereo unspecified),n,25,n,72,n,n
Cc1cc(=O)[nH]c(Nc2cccc(C(F)(F)F)c2)n1,n,n,n,n,n,x
COc1ccc(C(=O)Nc2ccc(S(=O)(=O)Nc3onc(C)c3C)cc2)cc1,n,27.1,n,n,n,n
Cc1ccc(-c2cc3nc(-c4ccccc4)cc(N4CCC5(CC4)OCCO5)n3n2)cc1,n,29.5,n,n,n,5.56
CCn1nc(NC(C)=O)c2cc3cccc(C)c3nc21,n,u,n,x,x,x
CCOC(=O)c1c(/N=C/c2ccc(C)cc2O)sc2c1CCN(C)C2,n,60,n,n,n,n
Cc1ccc(S(=O)(=O)N2CCC(C(=O)N3CCC3)CC2)cc1,n,n,n,x,x,x
O=C(O)c1ccc(N/N=C/c2ccncc2)cc1,n,n,n,x,x,x
COc1cccc(NC(=O)Nc2nnc(COCCO)s2)c1,x,x,n,x,x,x
Cc1ccc(C)c(S(=O)(=O)N2CCN(C(=O)CCC(=O)NCc3ccc(Cl)cc3Cl)CC2)c1,x,x,n,x,x,x
CC(=O)c1sc2nc(C)c3c(c2c1N)CCCC3,n,31.5,n,89.8,n,14.4
COc1ccc(NC(=O)/C(C#N)=C\c2ccc(N3CCOCC3)o2)cc1,x,17.7,x,n,n,46.9
CC(Sc1nnc(C2CC2)n1N)C(=O)NC1CCCCC1C (stereo unspecified),n,u,n,x,x,x
O=C(NCc1ccccc1C(F)(F)F)C1CC(c2ccc(C(F)(F)F)cc2)=NO1 (stereo unspecified),n,17.1,n,n,n,n
Cc1ccc(S(=O)(=O)c2c(N)n(CCCO)c3nc4ccccc4nc23)cc1,n,n,n,n,n,x
Cc1nnc(N(C)C(=O)c2ccccn2)s1,n,n,x,n,n,x
COc1cc(CN2CCN(Cc3c[nH]c4ccccc34)CC2CCO)cc(OC)c1 (stereo unspecified),n,20.9,u,x,x,n
Cc1nnsc1C(=O)NNC(=O)c1cccc2ccccc12,n,n,n,n,n,x
S=c1[nH]nc(-c2ccc(Br)cc2)n1-c1ccc(Br)cc1,n,n,n,x,x,x
CC(O)(c1ccccc1)c1nc(-c2ccc(S(C)(=O)=O)cc2)cs1 (stereo unspecified),x,x,n,x,x,x
CC(=O)[C@@H]1[C@@H](C)N(Cc2ccccc2)C(=O)N[C@H]1c1cccc(C(F)(F)F)c1,n,19.8,n,n,n,n
CC(NC(=O)c1ccc(NC(=O)CC2SC(N3CCCC3)=NC2=O)cc1)c1ccc(S(N)(=O)=O)cc1 (stereo unspecified),n,n,n,x,x,x
COc1ccc(CNC(=O)C2CC(=O)N(C3CCCCC3)C2)cc1 (stereo unspecified),n,21,n,x,x,n
SMILES,Rce1 inhib,RanGTP-Imp inh,Vif inh,Runt-SMMHC FRET,Runt-CBFb FRET,YIC counter
Cc1ccc(OCC(=O)NNc2c3ccccc3nc3ccccc23)cc1,n,36.2,n,n,n,n
N/C(=N\NC(=O)c1ccc(F)cc1)c1cc2ccccc2oc1=O,n,n,n,n,n,x
C[C@H]1CN([C@@H](C)CO)C(=O)c2cccc(NC(=O)c3ccc(-c4nccs4)cc3)c2O[C@H]1CN(C)C(=O)Nc1ccccc1,x,x,x,x,x,n
O=S(=O)(Cc1ccc(Cl)cc1)Nc1ccc2c(c1)OCO2,n,19,n,n,n,n
COc1ccccc1NC(=O)Cn1cc(C(=O)C(=O)N2CCOCC2)c2ccccc21,n,n,n,x,x,x
OCCN1CCN(c2ncnc3c2ncn3[C@H]2CN(Cc3ccc(Cl)cc3)C[C@@H](CO)O2)CC1,x,x,n,x,x,x
CCC(=O)Nc1sc2c(c1C#N)CC(C)(C)NC2(C)C,n,n,n,n,n,x
